Test system: HEK-293T
Experiment: Multiplex assay against HEK293T;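 as to Population Tubulin-Different-Phenotype (%): share of the cells with healthy nuclei that show this phenotype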
Format: toxicity, cell-based
Conditions: human
Summary of the method: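 Tubulin, mitochondrial-mass and membrane-permeability phenotypes are per cents of healthy-nucleus cells. Cells were gated by CellPathfinder machine learning into Hoechst high-intensity objects or normal cells, normal cells into healthy, pyknosed or fragmented nuclei, and pyknosed cells into mitotic or apoptotic. Before that, live cells stained at seeding with Hoechst33342, BioTracker Green Microtubule Cytoskeleton Dye, MitoTracker Red and Annexin V Alexa Fluor 680 were imaged on a CQ1 microscope at 37°C and 5% CO2 after compound addition.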

[1] = 12 h, 1 µM, compound concentration 1 uM, replicate 1
[2] = 12 h, 1 µM, compound concentration 1 uM, replicate 2
[3] = 12 h, 10 µM, compound concentration 10 uM, replicate 1
[4] = 12 h, 10 µM, compound concentration 10 uM, replicate 2
[5] = 24 h, 1 µM, compound concentration 1 uM, replicate 1
[6] = 24 h, 1 µM, compound concentration 1 uM, replicate 2
[7] = 24 h, 10 µM, compound concentration 10 uM, replicate 1
[8] = 24 h, 10 µM, compound concentration 10 uM, replicate 2
[9] = 48 h, 1 µM, compound concentration 1 uM, replicate 1
[10] = 48 h, 1 µM, compound concentration 1 uM, replicate 2
[11] = 48 h, 10 µM, compound concentration 10 uM, replicate 1
[12] = 48 h, 10 µM, compound concentration 10 uM, replicate 2

## C[C@@H](NCCCc1cccc(C(F)(F)F)c1)c1cccc2ccccc12.Cl [CINACALCET HYDROCHLORIDE]
[1]
  Population Apoptotic (%): 48%
  Population Fragmented Nuclei (%): 4%
  Population Healthy Nuclei (%): 49%
  Population Hoechst High Intensity Objects (%): 8%
  Population Membrane Permeable-Phenotype (%): 2%
  Population Mitochondria Different-Phenotype (%): 90%
  Population Mitotic Cells (%): 51%
  Population Normal (%): 91%
  Population Pyknosed Nuclei (%): 46%
  Population Tubulin-Different-Phenotype (%): 72%
  Total Cell Count: 382
[2]
  Population Apoptotic (%): 16%
  Population Fragmented Nuclei (%): 7%
  Population Healthy Nuclei (%): 32%
  Population Hoechst High Intensity Objects (%): 3%
  Population Membrane Permeable-Phenotype (%): 6%
  Population Mitochondria Different-Phenotype (%): 51%
  Population Mitotic Cells (%): 83%
  Population Normal (%): 96%
  Population Pyknosed Nuclei (%): 60%
  Population Tubulin-Different-Phenotype (%): 67%
  Total Cell Count: 158
[3]
  Population Apoptotic (%): 87%
  Population Fragmented Nuclei (%): 12%
  Population Healthy Nuclei (%): 13%
  Population Hoechst High Intensity Objects (%): 19%
  Population Membrane Permeable-Phenotype (%): 0%
  Population Mitochondria Different-Phenotype (%): 95%
  Population Mitotic Cells (%): 12%
  Population Normal (%): 80%
  Population Pyknosed Nuclei (%): 74%
  Population Tubulin-Different-Phenotype (%): 95%
  Total Cell Count: 195
[4]
  Population Apoptotic (%): 80%
  Population Fragmented Nuclei (%): 3%
  Population Healthy Nuclei (%): 11%
  Population Hoechst High Intensity Objects (%): 4%
  Population Mitotic Cells (%): 19%
  Population Normal (%): 95%
  Population Pyknosed Nuclei (%): 84%
  Population Tubulin-Different-Phenotype (%): 90%
  Total Cell Count: 193
[5]
  Population Apoptotic (%): 40%
  Population Healthy Nuclei (%): 61%
  Population Hoechst High Intensity Objects (%): 7%
  Population Membrane Permeable-Phenotype (%): 1%
  Population Mitochondria Different-Phenotype (%): 77%
  Population Mitotic Cells (%): 59%
  Population Normal (%): 92%
  Population Pyknosed Nuclei (%): 30%
  Population Tubulin-Different-Phenotype (%): 63%
  Total Cell Count: 417
[6]
  Population Apoptotic (%): 28%
  Population Fragmented Nuclei (%): 8%
  Population Healthy Nuclei (%): 48%
  Population Hoechst High Intensity Objects (%): 4%
  Population Membrane Permeable-Phenotype (%): 6%
  Population Mitochondria Different-Phenotype (%): 47%
  Population Mitotic Cells (%): 71%
  Population Normal (%): 95%
  Population Pyknosed Nuclei (%): 43%
  Population Tubulin-Different-Phenotype (%): 60%
  Total Cell Count: 201
[7]
  Population Apoptotic (%): 87%
  Population Fragmented Nuclei (%): 15%
  Population Healthy Nuclei (%): 15%
  Population Hoechst High Intensity Objects (%): 19%
  Population Membrane Permeable-Phenotype (%): 3%
  Population Mitotic Cells (%): 12%
  Population Normal (%): 80%
  Population Pyknosed Nuclei (%): 68%
  Population Tubulin-Different-Phenotype (%): 96%
  Total Cell Count: 227
[8]
  Population Apoptotic (%): 86%
  Population Fragmented Nuclei (%): 4%
  Population Healthy Nuclei (%): 18%
  Population Hoechst High Intensity Objects (%): 8%
  Population Membrane Permeable-Phenotype (%): 6%
  Population Mitochondria Different-Phenotype (%): 100%
  Population Mitotic Cells (%): 13%
  Population Normal (%): 91%
  Population Pyknosed Nuclei (%): 76%
  Population Tubulin-Different-Phenotype (%): 84%
  Total Cell Count: 198
[9]
  Population Apoptotic (%): 27%
  Population Fragmented Nuclei (%): 7%
  Population Healthy Nuclei (%): 79%
  Population Membrane Permeable-Phenotype (%): 1%
  Population Mitochondria Different-Phenotype (%): 43%
  Population Mitotic Cells (%): 72%
  Population Pyknosed Nuclei (%): 12%
  Population Tubulin-Different-Phenotype (%): 48%
  Total Cell Count: 730
[10]
  Population Apoptotic (%): 21%
  Population Fragmented Nuclei (%): 3%
  Population Healthy Nuclei (%): 74%
  Population Hoechst High Intensity Objects (%): 5%
  Population Membrane Permeable-Phenotype (%): 9%
  Population Mitochondria Different-Phenotype (%): 23%
  Population Mitotic Cells (%): 78%
  Population Normal (%): 94%
  Population Pyknosed Nuclei (%): 22%
  Population Tubulin-Different-Phenotype (%): 57%
  Total Cell Count: 266
[11]
  Population Apoptotic (%): 90%
  Population Fragmented Nuclei (%): 24%
  Population Healthy Nuclei (%): 12%
  Population Hoechst High Intensity Objects (%): 18%
  Population Membrane Permeable-Phenotype (%): 0%
  Population Mitochondria Different-Phenotype (%): 100%
  Population Mitotic Cells (%): 9%
  Population Normal (%): 81%
  Population Pyknosed Nuclei (%): 63%
  Population Tubulin-Different-Phenotype (%): 86%
  Total Cell Count: 216
[12]
  Population Apoptotic (%): 89%
  Population Fragmented Nuclei (%): 6%
  Population Healthy Nuclei (%): 18%
  Population Hoechst High Intensity Objects (%): 9%
  Population Membrane Permeable-Phenotype (%): 8%
  Population Mitochondria Different-Phenotype (%): 94%
  Population Mitotic Cells (%): 10%
  Population Normal (%): 90%
  Population Pyknosed Nuclei (%): 75%
  Population Tubulin-Different-Phenotype (%): 70%
  Total Cell Count: 203
